Results taken from ChEMBL document CHEMBL1149177, “Meta-substituted aryl(thio)ethers as potent partial agonists (or antagonists) for the histamine H3 receptor lacking a nitrogen atom in the side chain” (J Med Chem, 2004).

Key:
[1] = molecular target: Histamine H3 receptor (Rattus norvegicus, UniProt Q9QYN8); assay: In vitro inhibitory activity against histamine H3 receptor using [3H]histamine as radioligand from rat cerebral cortex synaptosomes; type: subcellular, Brain
In short: (§1)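 Rat cerebral cortex synaptosomes preincubated 30 min at 37 °C with L-[3H]histidine to label histamine stores; K+-evoked depolarization-induced [3H]histamine release measured. Intrinsic activity taken as maximal inhibition by test substance relative to that from histamine (1 μM). Antagonism read as blockade of the histamine effect, expressed as Ki.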

[2] = test system: Mus musculus; assay: In vivo inhibition of brain N-methyl-histamine formation in mice when administered perorally in presence of oxalate salt; type: functional; settings: po
In short: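 Male Swiss mice (18–22 g), groups of 6–12, given oxalate salt orally as solution or suspension in 1% methylcellulose. Cerebral cortex taken 90 min after dosing, homogenized in ice-cold 0.4 N perchloric acid. Nτ-methylhistamine measured by radioimmunoassay. Agonist maximal effect referenced to imetit 10 mg/kg; antagonist maximal effect referenced to thioperamide 10 mg/kg. ED50 given as free base.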

[3] = molecular target: Histamine H3 receptor (Rattus norvegicus) (UniProt Q9QYN8); assay: In vitro intrinsic activity against histamine H3 receptor using [3H]histamine as radioligand from rat cerebral cortex synaptosomes with respect to histamine; No detectable agonism.; type: functional, subcellular; settings: Brain; in short: as §1
[4] = organism: Mus musculus; assay: Intrinsic activity was determined inhibition of brain N-mehtylhistamine formation in mice relative to imetit; type: functional
In short: (§2)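 Oxalate salt given orally as solution or suspension in 1% methylcellulose to groups of 6–12 male Swiss mice (18–22 g); doses 0.15–30 mg/kg. Cerebral cortex taken 90 min later, homogenized in ice-cold 0.4 N perchloric acid, Nτ-methylhistamine measured by radioimmunoassay. Agonist maxima referenced to imetit 10 mg/kg; antagonist maxima to thioperamide 10 mg/kg; ED50 as free base.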

[5] = organism: Rattus norvegicus; assay: In vitro effective concentration of compound required to reduce histamine release from rat synaptosomes; type: functional; settings: Brain; in short: as §1
[6] = molecular target: Histamine H3 receptor (Homo sapiens) (UniProt Q9Y5N1); assay: Agonistic activity against histamine H3 receptor; Partial agonist; type: functional; settings: filed as partial agonist
[7] = molecular target: Histamine H3 receptor (Cavia porcellus) (UniProt Q9JI35); assay: Tested for activity of compound against histamine H3 receptor in guinea pig ileum; Antagonist; type: functional, tissue-based; settings: filed as antagonist
[8] = molecular target: Histamine H3 receptor (Homo sapiens) (UniProt Q9Y5N1); assay: Tested in vivo for activity against histamine H3 receptor; Full agonist; type: functional, organism-based; settings: filed as agonist; in short: as §2
[9] = test system: Mus musculus; assay: In vivo Intrinsic activity inhibition of brain N-mehtylhistamine formation in mice relative to imetit; Antagonist.; type: functional; in short: as §2
[10] = molecular target: Histamine H3 receptor (Rattus norvegicus) (UniProt Q9QYN8); assay: In vitro intrinsic activity against histamine H3 receptor using [3H]histamine as radioligand from rat cerebral cortex synaptosomes with respect to histamine; type: subcellular; settings: Brain; in short: as §1
[11] = organism: Cavia porcellus; assay: Tested for activity of compound against neurogenic contractions of guinea pig jejunum; Potent antagonist; type: functional; settings: filed as antagonist
[12] = molecular target: Histamine H3 receptor (Mus musculus) (UniProt P58406); assay: Activity against Histamine H3 receptor mediated inhibition of [3H]norepinephrine release from mouse brain; Partial agonist; type: functional; settings: filed as partial agonist
[13] = molecular target: Histamine H3 receptor (Homo sapiens) (UniProt Q9Y5N1); assay: Tested for activity against histamine H3 receptor; Weak antagonist; type: functional; settings: filed as antagonist
[14] = molecular target: Histamine H3 receptor (Mus musculus) (UniProt P58406); assay: Tested for activity against histamine H3 receptor in vivo in mice; Weak agonist; type: functional, organism-based; settings: filed as partial agonist; in short: as §2
[15] = molecular target: Histamine H3 receptor (Rattus norvegicus) (UniProt Q9QYN8); assay: In vitro activity against histamine H3 receptor in rat synaptosomes; Partial agonist; type: functional, subcellular; settings: Brain; filed as partial agonist; in short: as §1
[16] = molecular target: Histamine H3 receptor (Cavia porcellus) (UniProt Q9JI35); assay: In vitro activity against histamine H3 receptor in guinea pig ileum; Antagonist; type: functional, tissue-based; settings: filed as antagonist

Sequence of Histamine H3 receptor (Q9QYN8 whole entry): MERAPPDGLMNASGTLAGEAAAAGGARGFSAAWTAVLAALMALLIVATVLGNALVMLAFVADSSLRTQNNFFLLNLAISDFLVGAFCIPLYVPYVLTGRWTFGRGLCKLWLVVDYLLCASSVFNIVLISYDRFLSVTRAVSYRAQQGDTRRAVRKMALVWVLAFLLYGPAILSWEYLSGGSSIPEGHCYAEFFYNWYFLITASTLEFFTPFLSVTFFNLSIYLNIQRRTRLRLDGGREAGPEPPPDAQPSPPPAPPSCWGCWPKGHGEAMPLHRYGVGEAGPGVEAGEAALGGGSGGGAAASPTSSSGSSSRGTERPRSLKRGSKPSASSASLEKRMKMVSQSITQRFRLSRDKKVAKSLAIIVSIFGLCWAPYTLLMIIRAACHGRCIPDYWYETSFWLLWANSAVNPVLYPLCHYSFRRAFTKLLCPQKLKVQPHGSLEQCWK
Sequence of Histamine H3 receptor (Rattus norvegicus) (Q9QYN8 whole entry): as above
Sequence of Histamine H3 receptor (Cavia porcellus) (Q9JI35 whole entry): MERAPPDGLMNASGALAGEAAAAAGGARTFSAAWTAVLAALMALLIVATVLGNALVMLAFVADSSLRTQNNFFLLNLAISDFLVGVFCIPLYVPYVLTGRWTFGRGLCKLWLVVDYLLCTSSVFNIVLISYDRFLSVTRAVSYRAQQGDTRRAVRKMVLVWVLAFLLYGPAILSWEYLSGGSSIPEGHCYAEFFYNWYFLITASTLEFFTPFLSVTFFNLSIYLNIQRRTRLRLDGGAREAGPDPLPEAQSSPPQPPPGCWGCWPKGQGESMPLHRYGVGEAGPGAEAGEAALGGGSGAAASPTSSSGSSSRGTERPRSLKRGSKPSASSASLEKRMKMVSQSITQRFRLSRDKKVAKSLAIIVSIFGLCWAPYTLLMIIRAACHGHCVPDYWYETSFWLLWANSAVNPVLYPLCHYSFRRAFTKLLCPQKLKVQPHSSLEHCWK
Sequence of Histamine H3 receptor (Homo sapiens) (Q9Y5N1 whole entry): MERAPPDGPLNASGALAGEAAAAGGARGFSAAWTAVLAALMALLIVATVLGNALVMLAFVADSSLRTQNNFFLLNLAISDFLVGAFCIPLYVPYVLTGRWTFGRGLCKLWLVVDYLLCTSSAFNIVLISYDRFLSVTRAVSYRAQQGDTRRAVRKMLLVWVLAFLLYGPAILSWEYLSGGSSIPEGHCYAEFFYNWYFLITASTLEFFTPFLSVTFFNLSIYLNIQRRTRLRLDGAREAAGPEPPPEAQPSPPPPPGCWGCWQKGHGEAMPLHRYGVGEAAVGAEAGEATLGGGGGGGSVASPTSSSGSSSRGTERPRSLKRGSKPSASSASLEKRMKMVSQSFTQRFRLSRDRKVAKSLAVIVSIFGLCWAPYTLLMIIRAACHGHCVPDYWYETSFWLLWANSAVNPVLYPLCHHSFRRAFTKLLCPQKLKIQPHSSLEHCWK
Sequence of Histamine H3 receptor (Mus musculus) (P58406 whole entry): as the sequence (Q9QYN8 whole entry) above, with T15A, A286T, A290G, R387H, I389V counted along it

FC(F)(F)c1ccccc1OCCCc1c[nH]cn1
Ki [1]: ~500 nM
ED50 [2]: > 10 mg/kg

N#Cc1cccc(OCCCc2cnc[nH]2)c1
Ki [1]: 108 nM
ED50 [2]: > 10 mg/kg

FC(F)(F)c1cccc(OCCCc2c[nH]cn2)c1
Intrinsic activity [3]: 0.4
Ki [1]: 8.4 nM
ED50 [2]: 0.6 mg/kg
Intrinsic activity [4]: 1
EC50 [5]: 98 nM

Ic1ccc(COCCCc2c[nH]cn2)cc1
Activity [6]: Partial agonist

O=[N+]([O-])c1cccc(OCCCc2cnc[nH]2)c1
Ki [1]: 9.4 nM

Brc1cccc(OCCCc2c[nH]cn2)c1
Intrinsic activity [3]: < 0.1
ED50 [2]: > 10 mg/kg

CC(C)(C)CNC(=O)OCCCc1c[nH]cn1
Activity [7]: Antagonist

FC(F)(F)c1cccc(CCCCc2c[nH]cn2)c1
Ki [1]: 38 nM
ED50 [2]: 6.5 mg/kg
Intrinsic activity [4]: 0

Brc1cccc(OCCCc2cnc[nH]2)c1
Ki [1]: 19 nM

CC(C)c1cccc(OCCCc2cnc[nH]2)c1
Ki [1]: 29 nM

CC(C)(C)CCOCCCc1c[nH]cn1
Activity [8]: Agonist

FC(F)(F)c1cccc(OCCc2c[nH]cn2)c1
Ki [1]: 18 nM
ED50 [2]: < 10 mg/kg
Intrinsic activity [9]: 0

FC(F)(F)c1cc(OCCCc2c[nH]cn2)cc(C(F)(F)F)c1
Ki [1]: 116 nM
ED50 [2]: 4.8 mg/kg
Intrinsic activity [4]: 0

N#Cc1ccc(OCCCc2c[nH]cn2)cc1
ED50 [2]: 0.54 mg/kg
Intrinsic activity [4]: 0

CC(C)(C)c1cccc(OCCCc2c[nH]cn2)c1
Intrinsic activity [10]: 0.28
ED50 [2]: 0.8 mg/kg
Intrinsic activity [4]: 0.78

CCc1cccc(OCCCc2cnc[nH]2)c1
Ki [1]: 15 nM

S=C(NC1CCCCC1)N1CCC(c2cnc[nH]2)CC1 [THIOPERAMIDE]
ED50 [2]: 1 mg/kg

c1nc(CC2CCNCC2)c[nH]1
Activity [11]: Antagonist
Activity [12]: Partial agonist

NCC[C@@H]1C[C@@H]1c1c[nH]cn1
Activity [11]: Antagonist
Activity [12]: Partial agonist

NC[C@H]1CC[C@H](c2c[nH]cn2)O1
Activity [11]: Antagonist
Activity [12]: Partial agonist

CC(C)CNC(=O)OCCCc1c[nH]cn1
Activity [7]: Antagonist

CC(C)NC(=O)OCCCc1c[nH]cn1
Activity [7]: Antagonist
Activity [13]: Partial antagonist

CC(C)(C)NC(=O)OCCCc1c[nH]cn1
Activity [14]: Partial agonist
Activity [7]: Antagonist

C[C@H]1NCC[C@@H]1c1c[nH]cn1
Activity [11]: Antagonist
Activity [12]: Partial agonist

CC(=O)c1cccc(OCCCc2c[nH]cn2)c1
Intrinsic activity [10]: 0.15
ED50 [2]: 0.4 mg/kg
Intrinsic activity [4]: 0.9

N=C(N)SCCc1c[nH]cn1
Activity [11]: Antagonist
Activity [12]: Partial agonist

C[C@@H](N)Cc1c[nH]cn1
Activity [11]: Antagonist
Activity [12]: Partial agonist

N=C(N)CCCc1c[nH]cn1
Activity [11]: Antagonist
Activity [12]: Partial agonist

O=[N+]([O-])c1cccc(OCCCc2c[nH]cn2)c1
Intrinsic activity [10]: 0.1
ED50 [2]: 1.1 mg/kg
Intrinsic activity [4]: 0.61

CC(C)CCOCCCc1c[nH]cn1
Activity [15]: Partial agonist
Activity [16]: Antagonist
Activity [8]: Agonist

NCCCCCc1c[nH]cn1
Activity [11]: Antagonist
Activity [12]: Partial agonist

FC(F)(F)c1cccc(OCCCCc2c[nH]cn2)c1
Intrinsic activity [4]: 0.7

FC(F)(F)c1cccc(SCCc2c[nH]cn2)c1
Intrinsic activity [10]: 0.4
ED50 [2]: 0.94 mg/kg
Intrinsic activity [4]: 0.7

CCc1cccc(OCCCc2c[nH]cn2)c1
Intrinsic activity [10]: 0.2
ED50 [2]: ~1 mg/kg
Intrinsic activity [4]: 0.85

CC(=O)c1cccc(OCCCc2cnc[nH]2)c1
Ki [1]: 20 nM

Cc1cccc(OCCCc2cnc[nH]2)c1
Ki [1]: 37 nM
ED50 [2]: > 10 mg/kg

CC(C)(C)c1cccc(OCCCc2cnc[nH]2)c1
Ki [1]: 22 nM

FC(F)(F)c1cccc(SCCCc2c[nH]cn2)c1
Ki [1]: 38 nM
ED50 [2]: > 10 mg/kg

c1ccc(OCCCc2c[nH]cn2)cc1
ED50 [2]: > 10 mg/kg

CC(NC(=O)OCCCc1c[nH]cn1)C(C)(C)C (stereo not drawn)
Activity [7]: Antagonist

CC(C)c1cccc(OCCCc2c[nH]cn2)c1
Intrinsic activity [10]: 0.3
ED50 [2]: 0.5 mg/kg
Intrinsic activity [4]: 0.82

FC(F)(F)c1ccc(OCCCc2c[nH]cn2)cc1
ED50 [2]: 0.6 mg/kg
Intrinsic activity [4]: 0
